Data from ChEMBL document CHEMBL1833859, “Discovery of novel imidazo[1,2-a]pyrazin-8-amines as Brk/PTK6 inhibitors” (Bioorg Med Chem Lett, 2011).

Assays:
[1] = Cmax in mouse at 30 mg/kg, po; format: ADME, organism-based; design: dose 30 mg/kg, route oral; details: in vivo
Summary of the method: (§1)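 Mouse pharmacokinetics, 15 animals per dose group, dosed intraperitoneally at 30 mg/kg or orally at 10, 30 or 100 mg/kg. Plasma levels were followed from 0 to 6 h.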

[2] = Cmax in mouse at 100 mg/kg, po; format: ADME, organism-based; design: dose 100 mg/kg, route oral; details: in vivo; summary of the method: as §1
[3] = Tmax in mouse at 30 mg/kg, po; format: ADME, organism-based; design: dose 30 mg/kg, route oral; details: in vivo; summary of the method: as §1
[4] = Intrinsic clearance in human Hepatocytes assessed as per million cells; format: ADME, cell-based, Liver, Hepatocyte
[5] = Tmax in mouse at 10 mg/kg, po; format: ADME, organism-based; design: dose 10 mg/kg, route oral; details: in vivo; summary of the method: as §1
[6] = AUC (0 to 6 hrs) in mouse at 100 mg/kg, po; format: ADME, organism-based; design: time < 6 hr, dose 100 mg/kg, route oral; details: plasma; summary of the method: as §1
[7] = Tmax in mouse at 30 mg/kg, ip; format: ADME, organism-based; design: dose 30 mg/kg, route intraperitoneal; details: in vivo; summary of the method: as §1
[8] = AUC (0 to 6 hrs) in mouse at 30 mg/kg, ip; format: ADME, organism-based; design: time < 6 hr, dose 30 mg/kg, route intraperitoneal; details: plasma; summary of the method: as §1
[9] = target: Aurora kinase B (Homo sapiens, UniProt Q96GD4); experiment: Inhibition of AurB
Aurora kinase B, sequence (Q96GD4 whole entry): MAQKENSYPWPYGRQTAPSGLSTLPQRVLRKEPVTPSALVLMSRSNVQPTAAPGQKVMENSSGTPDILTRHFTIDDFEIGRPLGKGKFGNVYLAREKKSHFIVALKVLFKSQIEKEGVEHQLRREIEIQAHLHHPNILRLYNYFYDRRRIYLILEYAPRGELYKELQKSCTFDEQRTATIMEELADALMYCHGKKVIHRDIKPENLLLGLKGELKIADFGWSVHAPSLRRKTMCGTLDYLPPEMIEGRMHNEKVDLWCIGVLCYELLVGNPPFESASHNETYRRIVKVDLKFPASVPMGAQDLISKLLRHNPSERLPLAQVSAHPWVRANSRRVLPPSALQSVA

[10] = Cmax in mouse at 30 mg/kg, ip; format: ADME, organism-based; design: dose 30 mg/kg, route intraperitoneal; details: in vivo; summary of the method: as §1
[11] = Intrinsic clearance in rat Hepatocytes assessed as per million cells; format: ADME, cell-based, Liver, Hepatocyte
[12] = Cmax in mouse at 10 mg/kg, po; format: ADME, organism-based; design: dose 10 mg/kg, route oral; details: in vivo; summary of the method: as §1
[13] = AUC (0 to 6 hrs) in mouse at 10 mg/kg, po; format: ADME, organism-based; design: time < 6 hr, dose 10 mg/kg, route oral; details: plasma; summary of the method: as §1
[14] = Inhibition of CYP; format: ADME
[15] = AUC (0 to 6 hrs) in mouse at 30 mg/kg, po; format: ADME, organism-based; design: time < 6 hr, dose 30 mg/kg, route oral; details: plasma; summary of the method: as §1
[16] = Tmax in mouse at 100 mg/kg, po; format: ADME, organism-based; design: dose 100 mg/kg, route oral; details: in vivo; summary of the method: as §1
[17] = target: Tyrosine-protein kinase Lck (Homo sapiens, UniProt P06239); experiment: Inhibition of LCK
Tyrosine-protein kinase Lck, sequence (P06239 whole entry): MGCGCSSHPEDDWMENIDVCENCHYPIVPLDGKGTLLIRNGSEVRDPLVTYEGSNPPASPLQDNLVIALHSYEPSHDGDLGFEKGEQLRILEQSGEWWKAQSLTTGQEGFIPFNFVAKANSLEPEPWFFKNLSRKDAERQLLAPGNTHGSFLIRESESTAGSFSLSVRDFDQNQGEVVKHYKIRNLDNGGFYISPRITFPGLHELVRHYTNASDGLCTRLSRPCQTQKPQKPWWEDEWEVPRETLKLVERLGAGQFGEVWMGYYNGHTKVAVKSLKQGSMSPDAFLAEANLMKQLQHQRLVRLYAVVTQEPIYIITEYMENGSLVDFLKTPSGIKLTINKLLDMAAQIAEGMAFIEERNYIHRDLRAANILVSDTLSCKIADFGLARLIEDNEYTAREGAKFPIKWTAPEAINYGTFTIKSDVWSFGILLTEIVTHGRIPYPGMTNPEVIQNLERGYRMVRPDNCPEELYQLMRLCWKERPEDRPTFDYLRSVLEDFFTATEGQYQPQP

Cc1cn2c(-c3cn[nH]c3)cnc2c(Nc2ccc(C(=O)N3CCNCC3)cc2F)n1
Cmax [1]: 420 nM
Cmax [2]: 1600 nM
Tmax [3]: 2 h
hepatocyte CLint [4]: 2 µL/min/1e6 cells
Tmax [5]: 6 h
AUC(0-t) at 6 h [6]: 8.1 µM·h
Tmax [7]: 0.5 h
AUC(0-t) at 6 h [8]: 17.1 µM·h
IC50 [9]: > 20 µM
Cmax [10]: 17900 nM
hepatocyte CLint [11]: 5.3 µL/min/1e6 cells
Cmax [12]: 40 nM
AUC(0-t) at 6 h [13]: 0.1 µM·h
IC50 [14]: > 20 µM
AUC(0-t) at 6 h [15]: 1.4 µM·h
Tmax [16]: 4 h
IC50 [17]: > 20 µM
